ChEMBL document CHEMBL4376883, “Discovery and Optimization of Small Molecules Targeting the Protein-Protein Interaction of Heat Shock Protein 90 (Hsp90) and Cell Division Cycle 37 as Orally Active Inhibitors for the Treatment of Colorectal Cancer” (J Med Chem, 2020)

How the values were obtained:
[1] = target: Heat shock protein HSP 90-beta/Hsp90 co-chaperone Cdc37 (Homo sapiens) (UniProt P08238+Q16543); assay: Inhibition of His-tagged HSP90/GST-tagged Cdc37 (unknown origin) protein-protein interaction at 100 uM measured after 1 hr by HTRF assay relative to control; type: protein-complex assay
Procedure, shortened: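 His-Hsp90 and GST-Cdc37 were premixed at a final 80 nM in PBS with 200 mM KF, pH 7.4. Compound was added and the mix incubated 1 h at 37 °C, then read by HTRF. Inhibition rate was taken at 100 μM compound.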

HCT-116 = assay: Antiproliferative activity against human HCT116 cells measured after 72 hrs by CCK8 assay; type: functional, cell-based; conditions: HCT-116, 72 h
Procedure, shortened: (§1)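 Cells grown in RPMI 1640 with 10% FBS at 37 °C, 5% CO2; STR-authenticated and mycoplasma-checked. Seeded at 3000-5000 cells/well and left 24 h. Serial compound dilutions added for 72 h, with matched DMSO as control. Viability read by CCK8 kit using the standard protocol. IC50 values derived from at least three parallel experiments.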

Heat shock protein HSP90 [2] = target: T1, Heat shock protein HSP90 (Homo sapiens, UniProt P07900+P08238); assay: Binding affinity to recombinant […] HSP90 N-terminal domain (9 to 236 residues) (unknown origin) expressed in Escherichia coli BL21 (DE3) by isothermal calorimetric method
Procedure, shortened: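 ITC: 50 µM Hsp90 in the cell and 300 µM compound in the syringe, both in 20 mM Tris-HCl, 150 mM NaCl, pH 7.4. Nineteen injections at 180 s intervals with stirring at 1000 rpm.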

A549 = assay: Antiproliferative activity against human A549 cells measured after 72 hrs by CCK8 assay; type: functional, cell-based; conditions: A549, 72 h; procedure, shortened: as §1
Heat shock protein HSP90 [3] = target: T1, Heat shock protein HSP90; assay: Inhibition of recombinant full-length HSP90 ATPase activity N-terminal domain (9 to 236 residues) (unknown origin) expressed in Escherichia coli BL21 (DE3) measured after 1 hr by ADP hunter plus assay
Heat shock protein HSP90 [4] = target: T1, Heat shock protein HSP90; assay: Binding affinity to recombinant […] HSP90 N-terminal domain (9 to 236 residues) (unknown origin) expressed in Escherichia coli BL21 (DE3) assessed as change in melting temperature by SYPRO dye based thermal shift assay
Procedure, shortened: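 Hsp90 N-terminal domain (10 µM) mixed with compound at 200, 100, 50 or 10 µM in 1× PBS, pH 8.0, with 6× SYPRO Orange. Heated from room temperature to 99 °C at 1 °C/min; fluorescence read at 492 nm excitation and 610 nm emission.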

[5] = Permeability of the compound at pH 7.4 by PAMPA; type: ADME; conditions: read-out: permeability
Procedure, shortened: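 Permeability coefficient (Pe) was measured at pH 7.4 by double-sink PAMPA.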

L02 = assay: Cytotoxicity against human L02 cells measured after 72 hrs by CCK8 assay; type: functional, cell-based; conditions: L02, 72 h; procedure, shortened: as §1
Heat shock protein HSP90 [6] = target: T1, Heat shock protein HSP90; assay: Binding affinity to recombinant […] biotinylated-HSP90 N-terminal domain (9 to 236 residues) (unknown origin) expressed in Escherichia coli BL21 (DE3) by biolayer interferometry
Procedure, shortened: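 Biotinylated Hsp90 (100 µg/mL) loaded onto streptavidin sensors prewetted 10 min in PBS with 0.05% BSA and 0.01% Tween 20. Analyte binding measured at 28 °C. Double reference subtraction applied; data fitted to a 1:1 model with K_D = K_off/K_on.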

[7] = Half life in mouse liver microsomes at 10 uM preincubated for 5 mins followed by NADPH addition by LC-MS/MS analysis; type: ADME, Microsome
Procedure, shortened: (§2)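 Compound at 10 µM preincubated 5 min at 37 °C with human or mouse liver microsomes (0.5 mg/mL) in 100 mM phosphate, pH 7.4. Reaction started with 1 mM NADPH, stopped with cold acetonitrile, centrifuged and analysed by LC-MS/MS.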

[8] = Stability of the compound in mouse plasma assessed as parent compound remaining at 1 uM measured immediately by LC-MS/MS analysis; type: ADME, cell-free; conditions: read-out: Stability
Procedure, shortened: (§3)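 Compound diluted from 10 mM DMSO stock to 1 μM in mouse or human plasma and held at 37 °C in a water bath. Reactions were stopped with acetonitrile at 0, 10, 30, 60 and 90 min. Parent compound was quantified by LC-MS/MS as % remaining.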

[9] = Stability of the compound in human plasma assessed as parent compound remaining at 1 uM measured after 30 mins by LC-MS/MS analysis; type: ADME, cell-free; conditions: read-out: Stability; procedure, shortened: as §3
[10] = Half life in human liver microsomes at 10 uM preincubated for 5 mins followed by NADPH addition by LC-MS/MS analysis; type: ADME, Microsome; procedure, shortened: as §2
[11] = Stability of the compound in mouse plasma assessed as parent compound remaining at 1 uM measured after 60 mins by LC-MS/MS analysis; type: ADME, cell-free; conditions: read-out: Stability; procedure, shortened: as §3
[12] = Stability of the compound in human plasma assessed as parent compound remaining at 1 uM measured after 10 mins by LC-MS/MS analysis; type: ADME, cell-free; conditions: read-out: Stability; procedure, shortened: as §3
[13] = Stability of the compound in human plasma assessed as parent compound remaining at 1 uM measured immediately by LC-MS/MS analysis; type: ADME, cell-free; conditions: read-out: Stability; procedure, shortened: as §3
[14] = Clearance in mouse liver microsomes at 10 uM preincubated for 5 mins followed by NADPH addition by LC-MS/MS analysis; type: ADME, Microsome; conditions: read-out: CLH; procedure, shortened: as §2
[15] = Stability of the compound in human plasma assessed as parent compound remaining at 1 uM measured after 90 mins by LC-MS/MS analysis; type: ADME, cell-free; conditions: read-out: Stability; procedure, shortened: as §3
[16] = Clearance in human liver microsomes at 10 uM preincubated for 5 mins followed by NADPH addition by LC-MS/MS analysis; type: ADME, Microsome; conditions: read-out: CLH; procedure, shortened: as §2
[17] = Stability of the compound in mouse plasma assessed as parent compound remaining at 1 uM measured after 90 mins by LC-MS/MS analysis; type: ADME, cell-free; conditions: read-out: Stability; procedure, shortened: as §3
[18] = Stability of the compound in human plasma assessed as parent compound remaining at 1 uM measured after 60 mins by LC-MS/MS analysis; type: ADME, cell-free; conditions: read-out: Stability; procedure, shortened: as §3
[19] = Distribution coefficient, log D of the compound at pH 7.4 by potentiometric titration method; type: physicochemical; conditions: octanol/water
Procedure, shortened: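 log D at pH 7.4 measured by potentiometric titration on a Gemini Profiler.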

[20] = Stability of the compound in mouse plasma assessed as parent compound remaining at 1 uM measured after 30 mins by LC-MS/MS analysis; type: ADME, cell-free; conditions: read-out: Stability; procedure, shortened: as §3
[21] = Stability of the compound in mouse plasma assessed as parent compound remaining at 1 uM measured after 10 mins by LC-MS/MS analysis; type: ADME, cell-free; conditions: read-out: Stability; procedure, shortened: as §3

**Q.** For `CCN(CC)c1nccc(Nc2ccc(N(CC(=O)O)S(=O)(=O)c3c(C)cc(C)cc3C)cc2)n1`, which inhibition [1] is on record?
**A.** Its inhibition is 79.6%.

**Q.** Which IC50 (HCT-116) does the source give for `Cc1cc(C)c(S(=O)(=O)N(Cc2nnn[nH]2)c2ccc(Nc3ccnc(N4CCNCC4)n3)cc2)c(C)c1` here?
**A.** Its IC50 is 5.42 µM.

**Q.** And the Kd (Heat shock protein HSP90 [2])?
**A.** Its Kd is 2.4 µM.

**Q.** What about the inhibition [1] of the same compound?
**A.** The inhibition was 98.6%.

**Q.** What about the IC50 (A549) of the same compound?
**A.** Its IC50 is 37.9 µM.

**Q.** And the IC50 (Heat shock protein HSP90 [3])?
**A.** Its IC50 is > 100 µM.

**Q.** And the ΔTm (Heat shock protein HSP90 [4])?
**A.** The ΔTm was 1.36 °C.

**Q.** What about the Papp [5] of the same compound?
**A.** Its Papp is 55.4 ×10⁻⁶ cm/s.

**Q.** What about the IC50 (L02) of the same compound?
**A.** The IC50 was > 50 µM.

**Q.** What about the Kd (Heat shock protein HSP90 [6]) of the same compound?
**A.** Its Kd is 5.5 µM.

**Q.** Which inhibition [1] does the source give for `Cc1cc(C)c(S(=O)(=O)N(CC(=O)O)c2ccc(Nc3ccnc(NC4CC4)n3)cc2)c(C)c1` here?
**A.** The inhibition was < 50%.

**Q.** Which results are given for `Cc1cc(C)c(S(=O)(=O)N(CC(=O)O)c2ccc(Nc3ccnc(N4CCCC4)n3)cc2)c(C)c1`?
**A.** half-life at 10 µM [7]: 16.8 min; IC50 (HCT-116): 10.2 µM; Kd (Heat shock protein HSP90 [2]): 7.81 µM; remaining at 0 min, 1 µM [8]: 100%; remaining at 0.5 h, 1 µM [9]: 92%; IC50 (A549): 55.7 µM; half-life at 10 µM [10]: 30.4 min; remaining at 1 h, 1 µM [11]: 71%; remaining at 10 min, 1 µM [12]: 101%; IC50 (Heat shock protein HSP90 [3]): > 100 µM; remaining at 0 min, 1 µM [13]: 100%; microsomal CLint at 10 µM [14]: 59 µL/min/mg; remaining at 1.5 h, 1 µM [15]: 62%; microsomal CLint at 10 µM [16]: 32.6 µL/min/mg; remaining at 1.5 h, 1 µM [17]: 59%; Papp [5]: 70.4 ×10⁻⁶ cm/s; IC50 (L02): > 50 µM; remaining at 1 h, 1 µM [18]: 76%; Kd (Heat shock protein HSP90 [6]): 7.41 µM; logD [19]: 1.67; remaining at 0.5 h, 1 µM [20]: 86%; remaining at 10 min, 1 µM [21]: 100%

**Q.** With `CNc1nccc(Nc2ccc(N(CC(=O)OC)S(=O)(=O)c3c(C)cc(C)cc3C)cc2)n1` as the compound, how does the inhibition [1] read?
**A.** The inhibition was < 50%.

**Q.** Which inhibition [1] does the source give for `COc1ccc(CN(c2ccc(Nc3ccnc(N4CCCC4)n3)cc2)S(=O)(=O)c2c(C)cc(C)cc2C)cc1` here?
**A.** The inhibition was < 50%.

**Q.** With `COc1ccc(S(=O)(=O)Nc2ccc(Nc3ccnc(N4CCCC4)n3)cc2)cc1` as the compound, how does the inhibition [1] read?
**A.** The inhibition was < 20%.

**Q.** With `Cc1cc(C)c(S(=O)(=O)N(CC(=O)O)c2ccc(Nc3ccnc(N4CCCCC4)n3)cc2)c(C)c1` as the compound, how does the inhibition [1] read?
**A.** Its inhibition is 86.2%.

**Q.** With `COc1ccc(S(=O)(=O)Nc2ccc(Nc3ccnc(N4CCCC4)n3)cc2)c(OC)c1` as the compound, how does the inhibition [1] read?
**A.** Its inhibition is 36.2%.

**Q.** Which inhibition [1] does the source give for `CCNc1nccc(Nc2ccc(N(CC(=O)O)S(=O)(=O)c3c(C)cc(C)cc3C)cc2)n1` here?
**A.** The inhibition was < 50%.

**Q.** With `CCC(CC)Nc1nccc(Nc2ccc(N(CC(=O)O)S(=O)(=O)c3c(C)cc(C)cc3C)cc2)n1` as the compound, how does the inhibition [1] read?
**A.** The inhibition was < 50%.

**Q.** With `O=S(=O)(Nc1ccc(Nc2ccnc(N3CCCC3)n2)cc1)c1ccc2ccccc2c1` as the compound, how does the inhibition [1] read?
**A.** Its inhibition is 46.7%.

**Q.** For `Cc1cc(C)c(S(=O)(=O)N(CC(N)=O)c2ccc(Nc3ccnc(N4CCCC4)n3)cc2)c(C)c1`, which inhibition [1] is on record?
**A.** The inhibition was < 50%.

**Q.** For `Cc1cc(C)c(S(=O)(=O)N(CC(=O)O)c2ccc(Nc3ccnc(N4CCCCCC4)n3)cc2)c(C)c1`, which inhibition [1] is on record?
**A.** The inhibition was < 50%.

**Q.** With `COC(=O)CN(c1ccc(Nc2ccnc(N3CCCCCC3)n2)cc1)S(=O)(=O)c1c(C)cc(C)cc1C` as the compound, how does the inhibition [1] read?
**A.** Its inhibition is < 50%.

**Q.** What does the source list for `COc1cc(S(=O)(=O)Nc2ccc(Nc3ccnc(N4CCCC4)n3)cc2)c(C)cc1C`?
**A.** inhibition [1]: 56.3%; Papp [5]: 65.9 ×10⁻⁶ cm/s; Kd (Heat shock protein HSP90 [6]): 21.1 µM; logD [19]: 4.82

**Q.** With `Cc1cc(C)c(S(=O)(=O)N(Cc2ccc(C(=O)O)cc2)c2ccc(Nc3ccnc(N4CCCC4)n3)cc2)c(C)c1` as the compound, how does the inhibition [1] read?
**A.** The inhibition was 52.8%.

**Q.** For `CNc1nccc(Nc2ccc(N(CC(=O)O)S(=O)(=O)c3c(C)cc(C)cc3C)cc2)n1`, which inhibition [1] is on record?
**A.** The inhibition was < 50%.
